The source made the active and inactive calls. The rule behind the calls is not given here.
Key:
[1] = target: T1, Neutrophil elastase (Homo sapiens) (UniProt P08246); test: Second order rate constant for inhibition of Human leukocyte elastase (major diastereomeric pair of enantiomer)
T1 sequence (whole entry): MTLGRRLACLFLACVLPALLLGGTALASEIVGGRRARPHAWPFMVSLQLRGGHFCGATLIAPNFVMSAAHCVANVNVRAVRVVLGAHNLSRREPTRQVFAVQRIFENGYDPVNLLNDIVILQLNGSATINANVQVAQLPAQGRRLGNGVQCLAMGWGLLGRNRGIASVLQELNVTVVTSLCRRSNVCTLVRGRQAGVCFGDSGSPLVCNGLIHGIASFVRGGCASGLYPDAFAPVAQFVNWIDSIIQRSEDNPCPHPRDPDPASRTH
In short: (§1)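 Human leukocyte elastase (20 μM stock in pH 5.0 acetate buffer) incubated with inhibitor added from DMSO stock in 0.1 M HEPES pH 7.2, 25 °C. Aliquots withdrawn at intervals are diluted into HEPES containing MeO-Suc-Ala-Ala-Pro-Val-p-NA, and initial rates are followed at 410 nm over 60 s against control incubations. k_obs comes from plots of v/v0 versus time (Kitz–Wilson incubation method).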

[2] = target: T1, Neutrophil elastase (Homo sapiens); test: Second order rate constant for inhibition of Human leukocyte elastase (minor diastereomeric pair of enantiomer); in short: as §1
[3] = target: T1, Neutrophil elastase (Homo sapiens); test: Second order rate constant for inhibition of Human leukocyte elastase (major diastereomeric 2 pairs of enantiomer); in short: as §1
[4] = target: T1, Neutrophil elastase (Homo sapiens); test: Second order rate constant for inhibition of Human leukocyte elastase (minor diastereomeric pair of enantiomer); NI=no inhibition; in short: as §1

Row | SMILES | k obs / 1 [1] | also measured
1 | CCOC(=O)C(OC(=O)c1ccc(OC)cc1)N1C(=O)C(CC)(CC)C1Sc1nc2ccccc2o1 (stereo unspecified) | 12.9 1/M 1/s | 
2 | CCC1(CC)C(=O)N(COC(=O)Nc2ccc(OC)cc2)C1S(=O)(=O)c1ccccc1 (stereo unspecified) | 100 1/M 1/s | 
3 | CCOC(=O)C(OC(=O)c1ccc(OC)cc1)N1C(=O)C(CC)(CC)C1S(=O)(=O)c1ccccc1 (stereo unspecified) |  | k obs / 1 [3]: 24.4 1/M 1/s
4 | CCOC(=O)C(OC(=O)c1ccc(OC)cc1)N1CC(CC)(CC)C1=O (stereo unspecified) | 10.7 1/M 1/s | 
5 | CCC1(CC)C(=O)N(C2OC(=O)N(c3ccc(C)cc3)C2=O)C1Sc1nc2ccccc2o1 (stereo unspecified) |  | k obs / 1 [3]: 80 1/M 1/s
6 | CCOC(=O)C(OC(=O)NC(=O)[n+]1ccccc1C(=O)OC)N1C(=O)C(CC)(CC)C1S(=O)(=O)c1ccccc1 (stereo unspecified) | 26.6 1/M 1/s | k obs / 1 [4]: inactive

Now from value to compound, other results behind:

Row | k obs / 1 [1] | SMILES | also measured
7 | 68.5 1/M 1/s | CCC1(CC)C(=O)N(C2OC(=O)N(Cc3ccccc3)C2=O)C1S(=O)(=O)c1ccccc1 (stereo unspecified) | k obs / 1 [2]: 51 1/M 1/s
8 | 43.2 1/M 1/s | CCC1(CC)C(=O)N(C2OC(=O)N(C(=O)[n+]3ccc(OC)cc3)C2=O)C1S(=O)(=O)c1ccccc1 (stereo unspecified) | k obs / 1 [2]: 49.7 1/M 1/s
9 | 115 1/M 1/s | CCC1(CC)C(=O)N(C2OC(=O)N(Cc3ccccc3)C2=O)C1Oc1ccccc1 (stereo unspecified) | k obs / 1 [2]: 144 1/M 1/s
10 | 1500 1/M 1/s | CCC1(CC)C(=O)N(C(=O)NCc2ccccc2)C1Oc1ccc(C(=O)O)cc1 (stereo unspecified) | 
11 | 38.2 1/M 1/s | CCOC(=O)C(OC(=O)NCc1ccccc1)N1C(=O)C(CC)(CC)C1Oc1ccccc1 (stereo unspecified) | 
12 | 23.9 1/M 1/s | CCC1(CC)CN(C2OC(=O)N(Cc3ccccc3)C2=O)C1=O (stereo unspecified) | 

— ChEMBL document CHEMBL1140332, “Design, synthesis, and enzymatic evaluation of N1-acyloxyalkyl- and N1-oxazolidin-2,4-dion-5-yl-substituted beta-lactams as novel inhibitors of human leukocyte elastase” (J Med Chem, 2005)
